The nature of data set [1]: Cytotoxicity against human HGF cells after 48 hrs. The class given is cell-based.
In data set [2] the target is T1, ATP-dependent translocase ABCB1 (Homo sapiens, UniProt P08183). Briefly: Reversal of P-glycoprotein-mediated multidrug resistance in human MDR1 gene transfected mouse L5178Y cells assessed as fluorescence activity ratio at 200 uM by rhodamine 123 accumulation assay. The class given is cell-based. An outline of the steps: (§1)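 Murine L-5178Y lymphoma cells transfected with human MDR1 gene (P-gp-overexpressing), alongside parental cells, treated or untreated with compound; rhodamine 123 accumulation measured by fluorescence; FAR = ratio of fluorescence intensity in treated versus untreated cells, values above 1 taken as MDR reversal.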

The nature of data set [3]: Growth inhibition of human Molt4/C8 cells after 3 days. The class given is functional, cell-based. The note with it: MOLT-4, 72 h. An outline of the steps:
(§2)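 Human CEM and Molt 4/C8 T-lymphocytes were grown for three days with or without serial dilutions of the compound. IC50 is the concentration that inhibits cell growth by 50%.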

The test system of data set [4] is HSC-3. Briefly: Cytotoxicity against human HSC3 cells after 48 hrs. It is filed as functional. The following applies: HSC-3, 48 h.
Data set [5] deals with HSC-4. Briefly: Cytotoxicity against human HSC4 cells after 48 hrs. The class given is functional. The note with it: HSC-4, 48 h.
Data set [6] relates to CCRF-CEM. Briefly: Growth inhibition of human CEM cells after 3 days. The class given is functional, cell-based. The note with it: 72 h. In outline:
as §2

Data set [7] can be described thus: Cytotoxicity against human HPLF cells after 48 hrs. The class given is cell-based.
Data set [8] has as its system HSC-2. Briefly: Cytotoxicity against human HSC2 cells after 48 hrs. The class given is functional. The following applies: HSC-2, 48 h.
For data set [9], the target named is T1, ATP-dependent translocase ABCB1. Briefly: Reversal of P-glycoprotein-mediated multidrug resistance in human MDR1 gene transfected mouse L5178Y cells assessed as fluorescence activity ratio at 20 uM by rhodamine 123 accumulation assay. The class given is cell-based. An outline of the steps:
as §1

Data set [10] deals with HL-60. Briefly: Cytotoxicity against human HL60 cells after 48 hrs. It is filed as functional. The note with it: HL-60, 48 h.
Data set [11] is described as follows: Cytotoxicity against human HPC cells after 48 hrs. It is filed as cell-based.
Data set [12] concerns RPMI8266. Briefly: Growth inhibition of human […] cells at 10 uM. It is filed as functional, cell-based. An outline of the steps: (§3)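 Human tumor cell line panel (59 lines across leukemia, melanoma, non-small cell lung, colon, CNS, ovarian, renal, prostate, breast) treated at a single 10 uM concentration; growth inhibition recorded per line.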
Data set [13] concerns T47D. Briefly: Growth inhibition of human T47D cells at 10 uM. The class given is functional, cell-based. In outline: as §3
The subject of data set [14] is OVCAR-4. Briefly: Growth inhibition of human OVCAR4 cells at 10 uM. It is filed as functional, cell-based. In outline: as §3
Data set [15] concerns PC-3. Briefly: Growth inhibition of human PC3 cells at 10 uM. The class given is functional, cell-based. An outline of the steps: as §3
In data set [16] the test system is EKVX. Briefly: Growth inhibition of human EKVX cells at 10 uM. The class given is functional, cell-based. In outline: as §3
Data set [17] concerns MDA-MB-468. Briefly: Growth inhibition of human MDA-MB-468 cells at 10 uM. It is filed as functional, cell-based. An outline of the steps: as §3
In data set [18] the test system is SF-295. Briefly: Growth inhibition of human SF295 cells at 10 uM. The class given is functional, cell-based. In outline:
as §3

Data set [19] deals with HCC 2998. Briefly: Growth inhibition of human HCC2998 cells at 10 uM. It is filed as functional, cell-based. In outline: as §3
Data set [20] has as its system NCI-H460. Briefly: Growth inhibition of human NCI-H460 cells at 10 uM. It is filed as functional, cell-based. An outline of the steps: as §3
The subject of data set [21] is HCT-116. Briefly: Growth inhibition of human HCT116 cells at 10 uM. It is filed as functional, cell-based. An outline of the steps:
as §3

The test system of data set [22] is HCT-15. Briefly: Growth inhibition of human HCT15 cells at 10 uM. It is filed as functional, cell-based. An outline of the steps: as §3
For data set [23], the system named is U-251. Briefly: Growth inhibition of human U251 cells at 10 uM. The class given is functional, cell-based. In outline:
as §3

In data set [24] the test system is Hs-578T. Briefly: Growth inhibition of human Hs 578T cells at 10 uM. It is filed as functional, cell-based. In outline: as §3
In data set [25] the test system is UACC-62. Briefly: Growth inhibition of human UACC62 cells at 10 uM. It is filed as functional, cell-based. In outline: as §3
Data set [26] has as its system DU-145. Briefly: Growth inhibition of human DU145 cells at 10 uM. It is filed as functional, cell-based. In outline:
as §3

Data set [27] concerns OVCAR-3. Briefly: Growth inhibition of human OVCAR-3 cells at 10 uM. It is filed as functional, cell-based. In outline: as §3
Data set [28] relates to HL-60. Briefly: Growth inhibition of human HL60 cells at 10 uM. The class given is functional, cell-based. In outline: as §3
The test system of data set [29] is CCRF-CEM. Briefly: Growth inhibition of human CCRF-CEM cells at 10 uM. It is filed as functional, cell-based. In outline: as §3
Data set [30] concerns RXF 393. Briefly: Growth inhibition of human RXF393 cells at 10 uM. It is filed as functional, cell-based. In outline: as §3
Data set [31] concerns SNB-75. Briefly: Growth inhibition of human SNB75 cells at 10 uM. The class given is functional, cell-based. In outline:
as §3

In data set [32] the test system is MDA-MB-435. Briefly: Growth inhibition of human MDA-MB-435 cells at 10 uM. The class given is functional, cell-based. In outline: as §3
The subject of data set [33] is NCI-H23. Briefly: Growth inhibition of human NCI-H23 cells at 10 uM. It is filed as functional, cell-based. In outline:
as §3

The subject of data set [34] is CAKI-1. Briefly: Growth inhibition of human Caki1 cells at 10 uM. It is filed as functional, cell-based. In outline:
as §3

Data set [35] concerns IGROV-1. Briefly: Growth inhibition of human IGROV1 cells at 10 uM. It is filed as functional, cell-based. An outline of the steps: as §3
For data set [36], the system named is A498. Briefly: Growth inhibition of human A498 cells at 10 uM. It is filed as functional, cell-based. In outline: as §3
Data set [37] has as its system M14. Briefly: Growth inhibition of human M14 cells at 10 uM. The class given is functional, cell-based. An outline of the steps: as §3
Data set [38] has as its system HOP-92. Briefly: Growth inhibition of human HOP92 cells at 10 uM. It is filed as functional, cell-based. In outline: as §3
Data set [39] deals with K562. Briefly: Growth inhibition of human K562 cells at 10 uM. It is filed as functional, cell-based. An outline of the steps: as §3
In data set [40] the test system is UO-31. Briefly: Growth inhibition of human UO31 cells at 10 uM. The class given is functional, cell-based. An outline of the steps: as §3
For data set [41], the system named is MCF7. Briefly: Growth inhibition of human MCF7 cells at 10 uM. The class given is functional, cell-based. In outline:
as §3

For data set [42], the system named is SW-620. Briefly: Growth inhibition of human SW620 cells at 10 uM. It is filed as functional, cell-based. In outline:
as §3

Data set [43] concerns OVCAR-8. Briefly: Growth inhibition of human OVCAR8 cells at 10 uM. The class given is functional, cell-based. In outline: as §3
In data set [44] the test system is LOX IMVI. Briefly: Growth inhibition of human LOXIMVI cells at 10 uM. It is filed as functional, cell-based. An outline of the steps:
as §3

Data set [45] relates to NCI/ADR-RES. Briefly: Growth inhibition of human NCI/ADR-RES cells at 10 uM. The class given is functional, cell-based. In outline: as §3
Data set [46] deals with NCI-H522. Briefly: Growth inhibition of human NCI-H522 cells at 10 uM. The class given is functional, cell-based. An outline of the steps:
as §3

The subject of data set [47] is A549. Briefly: Growth inhibition of human A549 cells at 10 uM. It is filed as functional, cell-based. In outline: as §3

Molecules are shown by their SMILES. Activity calls are given as the source filed them. The calls are words filed in the database; no cut-off is given here. Where only a bound is given, the exact number is not on record here.

Usually CC50 stands for the concentration giving 50% cytotoxicity. A high value points to better tolerance by the cells. As usually defined, the IC50 is the midpoint of a concentration-inhibition curve. High values mean a need for much substance, low ones inhibition by little substance.

T1 sequence (P08183 whole entry): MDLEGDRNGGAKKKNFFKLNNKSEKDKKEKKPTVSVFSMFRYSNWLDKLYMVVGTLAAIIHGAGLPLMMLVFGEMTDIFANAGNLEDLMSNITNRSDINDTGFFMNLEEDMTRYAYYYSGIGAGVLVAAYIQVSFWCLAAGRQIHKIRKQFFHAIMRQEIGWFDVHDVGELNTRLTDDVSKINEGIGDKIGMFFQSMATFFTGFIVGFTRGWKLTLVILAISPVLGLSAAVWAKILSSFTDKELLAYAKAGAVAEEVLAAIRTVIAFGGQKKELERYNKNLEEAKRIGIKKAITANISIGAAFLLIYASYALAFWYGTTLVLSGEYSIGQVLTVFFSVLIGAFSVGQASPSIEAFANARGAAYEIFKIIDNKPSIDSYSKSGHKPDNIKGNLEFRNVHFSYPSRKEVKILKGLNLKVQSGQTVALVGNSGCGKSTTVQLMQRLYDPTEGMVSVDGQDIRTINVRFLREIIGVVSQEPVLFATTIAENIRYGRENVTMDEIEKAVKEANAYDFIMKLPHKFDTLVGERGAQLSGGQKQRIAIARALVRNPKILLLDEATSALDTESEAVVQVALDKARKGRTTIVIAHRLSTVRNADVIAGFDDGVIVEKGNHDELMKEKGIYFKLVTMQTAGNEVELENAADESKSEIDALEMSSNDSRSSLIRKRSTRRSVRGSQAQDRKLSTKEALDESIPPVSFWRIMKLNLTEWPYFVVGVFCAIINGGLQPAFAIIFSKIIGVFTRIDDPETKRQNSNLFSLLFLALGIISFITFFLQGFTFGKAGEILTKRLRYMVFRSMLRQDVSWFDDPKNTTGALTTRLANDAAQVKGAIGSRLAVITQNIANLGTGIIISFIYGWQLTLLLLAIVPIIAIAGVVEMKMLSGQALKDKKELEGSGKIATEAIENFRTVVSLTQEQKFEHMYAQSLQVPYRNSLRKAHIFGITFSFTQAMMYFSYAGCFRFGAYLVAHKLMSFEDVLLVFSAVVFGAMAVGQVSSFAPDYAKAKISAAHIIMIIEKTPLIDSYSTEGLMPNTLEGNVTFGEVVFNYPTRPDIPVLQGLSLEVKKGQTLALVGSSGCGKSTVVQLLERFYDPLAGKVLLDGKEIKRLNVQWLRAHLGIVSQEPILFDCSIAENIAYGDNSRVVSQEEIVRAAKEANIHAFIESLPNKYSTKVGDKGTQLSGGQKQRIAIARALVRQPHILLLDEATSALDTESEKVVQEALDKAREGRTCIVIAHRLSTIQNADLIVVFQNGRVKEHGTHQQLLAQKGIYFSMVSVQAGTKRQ

Take `Cc1c(C(=O)/C=C/c2ccc([N+](=O)[O-])cc2)[n+]([O-])c2ccccc2[n+]1[O-]`: the results for the CC50 at 48 h in [1], in data set [7] and in data set [11] were 57 µM, 91 µM and more than 400 µM, respectively. Moreover, the Ratio is listed as 2.25 in [2] and 1.28 in [9]. The results for the IC50 in data set [3] and in data set [6] were 261 µM and 164 µM, respectively. The 50% cytotoxic concentration (CC50) in data set [4] is more than 400 µM; in data set [5], 73 µM; in data set [8], 55 µM; in data set [10] it was 262 µM.
For the molecule `Cc1ccc(/C=C/C(=O)c2c(C)[n+]([O-])c3ccccc3[n+]2[O-])cc1`, the 50% cytotoxic concentration (CC50) at 48 h was found to be 32 µM in [1], 23 µM in data set [7] and 40 µM in data set [11]. Also, the Ratio in data set [2] stood at 27.2; in data set [9] it was 9.79. Moreover, the IC50 is 8.4 µM in data set [3] and 22.4 µM in data set [6]. Moreover, the CC50 came out at 14 µM in data set [4], 11 µM in data set [5], 8.4 µM in data set [8] and 4.1 µM in [10].
`Cc1c(C(=O)/C=C/c2ccc(Cl)cc2)[n+]([O-])c2ccccc2[n+]1[O-]`: the CC50 at 48 h in [1] is 27 µM; in data set [7] it was 12 µM; in data set [11], 21 µM. The results for the Ratio in data set [2] and in data set [9] were 5.97 and 2.63, respectively. The figures for the 50% inhibitory concentration (IC50) in [3] and in [6] were 7.75 µM and 16 µM, respectively. In addition, the 50% cytotoxic concentration (CC50) is 38 µM in data set [4], 19 µM in [5], 13 µM in [8] and 11 µM in [10].
On to `Cc1c(C(=O)/C=C/c2ccc(F)cc2)[n+]([O-])c2ccccc2[n+]1[O-]`, for which the “growth inhibition (GI)” value in [12], in data set [13], in [14], in data set [15], in data set [16] and in data set [17] was “Active” in each case. The “growth inhibition (GI)” value in data set [18], in data set [19], in data set [20], in [21], in data set [22] and in data set [23] was “Active” in each case. Moreover, the “growth inhibition (GI)” value in [24], in data set [25], in [26], in data set [27], in data set [28] and in [29] was “Active” throughout. Also, the “growth inhibition (GI)” value in data set [30], in data set [31], in data set [32], in [33], in data set [34] and in data set [35] was “Active” throughout. Besides, the “growth inhibition (GI)” value in [36], in data set [37], in [38], in data set [39], in data set [40] and in data set [41] was “Active” throughout. For the same molecule, the “growth inhibition (GI)” value in [42], in data set [43], in [44], in [45], in [46] and in data set [47] was “Active” in each case. Besides, the results for the half-maximal cytotoxic concentration (CC50) at 48 h in [1], in data set [7] and in data set [11] were 31 µM, 20 µM and 48 µM, respectively. In addition, the results for the Ratio in [2] and in data set [9] were 25.8 and 4.81, respectively. For the same molecule, the IC50 in data set [3] is 6.4 µM; in data set [6], 10 µM. Further, the CC50 came to 7.7 µM in data set [4], 8.1 µM in [5], 6.2 µM in data set [8] and 4.6 µM in data set [10].
As for `Cc1c(C(=O)/C=C/c2ccc(Cl)c(Cl)c2)[n+]([O-])c2ccccc2[n+]1[O-]`, the results for the half-maximal cytotoxic concentration (CC50) at 48 h in data set [1], in data set [7] and in data set [11] were 29 µM, 5.7 µM and 13 µM, respectively. In addition, the results for the Ratio in data set [2] and in data set [9] were 11.9 and 4.42, respectively. In addition, the IC50 in data set [3] is 10.1 µM; in [6], 15.4 µM. Besides, the 50% cytotoxic concentration (CC50) in data set [4] was found to be 84 µM; in data set [5], 15 µM; in data set [8], 17 µM; in [10] it was 27 µM.

The record behind these values is ChEMBL document CHEMBL1137767, “2-(3-Aryl-2-propenoyl)-3-methylquinoxaline-1,4-dioxides: a novel cluster of tumor-specific cytotoxins which reverse multidrug resistance” (Bioorg Med Chem, 2009).
